Measurements published in ChEMBL document CHEMBL2176946, “An anthraquinone scaffold for putative, two-face Bim BH3 α-helix mimic” (J Med Chem, 2012).
Active and inactive are the calls of the source. No cut-off for these calls is given here.

Key:
[1] = target: Apoptosis regulator Bcl-2 (Homo sapiens, UniProt P10415); assay: Binding affinity to Bcl-2 after 30 mins by florescence polarization assay
Procedure, shortened: (§1)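 Fluorescence polarization binding assay against Mcl-1 and Bcl-2 proteins.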

[2] = target: T1, Induced myeloid leukemia cell differentiation protein Mcl-1 (Homo sapiens, UniProt Q07820); assay: Binding affinity to Mcl-1 after 30 mins by florescence polarization assay; procedure, shortened: as §1
T1 sequence (Q07820 whole entry): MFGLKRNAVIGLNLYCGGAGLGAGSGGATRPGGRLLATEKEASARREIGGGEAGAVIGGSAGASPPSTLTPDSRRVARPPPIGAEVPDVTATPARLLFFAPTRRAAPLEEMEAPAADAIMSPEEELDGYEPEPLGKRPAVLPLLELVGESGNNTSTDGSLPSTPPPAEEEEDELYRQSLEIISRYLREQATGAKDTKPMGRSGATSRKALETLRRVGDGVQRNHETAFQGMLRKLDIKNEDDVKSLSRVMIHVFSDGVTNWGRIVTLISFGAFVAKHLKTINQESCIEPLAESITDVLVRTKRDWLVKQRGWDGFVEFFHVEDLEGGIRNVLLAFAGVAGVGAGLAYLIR

[3] = Cytotoxicity against human NCI-H1688 cells by MTT assay; type: functional, cell-based
MCF7 [4] = assay: Induction of necrosis in human MCF7 cells at 10 uM after 12 to 24 hrs by Annexin V-FITC/PI staining based flow cytometry; type: functional, cell-based
MCF7 [5] = assay: Induction of apoptosis in human MCF7 cells at 10 uM after 12 to 24 hrs by Annexin V-FITC/PI staining based flow cytometry; type: functional, cell-based
Nucleic Acid = assay: Induction of DNA damage in Escherichia coli pBR322 at 100 uM after 2 hrs by agarose gel electrophoresis; type: functional
HEK293 = assay: Cytotoxicity against human HEK293 cells by MTT assay; type: cell-based
HeLa = assay: Cytotoxicity against human HeLa cells by MTT assay; type: functional, cell-based
SMMC-7721 = assay: Cytotoxicity against human SMMC7721 cells by MTT assay; type: functional, cell-based
MCF7 [6] = assay: Cytotoxicity against human MCF7 cells by MTT assay; type: functional, cell-based
U-937 = assay: Cytotoxicity against human U937 cells by MTT assay; type: functional, cell-based
K562 = assay: Cytotoxicity against human K562 cells by MTT assay; type: functional, cell-based
MCF7 [7] = assay: Cytotoxicity against human MCF7 cells transfected with Bax/Bak shRNA assessed as cell viability after 48 hrs by MTT assay; type: functional, cell-based
Procedure, shortened: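 MCF-7 cells transfected with nonspecific shRNA or Bax/Bak shRNA, treated 48 h with graded doses of compound. Viability read by MTT assay.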

[8] = target: T1, Induced myeloid leukemia cell differentiation protein Mcl-1; assay: Binding affinity to Mcl-1 in ABT737-resistant human Nalm-6 cells assessed as disruption of Mcl-1/Bak at 5 uM after 12 to 24 hrs by coimmunoprecipitation assay; type: cell-based
Procedure, shortened: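 Nalm-6 cells (ABT737-resistant) incubated with 5 μM compound for 12 or 24 h. Total cell lysates immunoprecipitated with anti-Bcl-2 or anti-Mcl-1 antibody. Precipitates and lysates resolved by SDS-PAGE and Western blotted with anti-Bcl-2, anti-Bax, anti-Mcl-1 and anti-Bak antibodies.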

Apoptosis regulator Bcl-2, sequence (P10415 whole entry): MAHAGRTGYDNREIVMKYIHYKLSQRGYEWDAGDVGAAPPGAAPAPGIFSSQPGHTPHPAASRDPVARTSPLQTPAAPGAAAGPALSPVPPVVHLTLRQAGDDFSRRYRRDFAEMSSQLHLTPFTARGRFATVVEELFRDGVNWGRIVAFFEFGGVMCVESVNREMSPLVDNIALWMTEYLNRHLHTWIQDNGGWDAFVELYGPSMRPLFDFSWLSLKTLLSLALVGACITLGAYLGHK

Q: Which Ki [1] does the source give for `O=C1c2ccc(Sc3ccccc3)cc2C(=O)c2cc(O)c(O)cc21` here?
A: 0.071 µM

Q: What about the Ki [2] of the same molecule?
A: 0.053 µM

Q: With `O=C1c2ccc(Br)cc2C(=O)c2cc(O)c(O)cc21` as the molecule, how does the Ki [1] read?
A: 0.132 µM

Q: What about the Ki [2] of the same molecule?
A: 0.107 µM

Q: Which results are given for `O=C1c2ccccc2C(=O)c2c1ccc(O)c2O` [ATHRAQUINONES A]?
A: Ki [1]: 1.15 µM; Ki [2]: 1.62 µM

Q: For `O=C1c2ccccc2C(=O)c2c1cc(O)c(O)c2O`, which Ki [1] is on record?
A: 0.583 µM

Q: And the Ki [2]?
A: 0.27 µM

Q: With `O=C1c2ccc(Sc3ccc(Br)cc3)cc2C(=O)c2cc(O)c(O)cc21` as the molecule, how does the Ki [1] read?
A: 0.087 µM

Q: And the Ki [2]?
A: 0.056 µM

Q: Which Ki [1] does the source give for `O=C1c2ccccc2C(=O)c2c(O)cc(O)cc21` [XANTHOPURPURIN] here?
A: 1.7 µM

Q: What about the Ki [2] of the same molecule?
A: 2.27 µM

Q: Which IC50 [3] does the source give for `CC(C)c1ccc(Sc2ccc3c(c2)C(=O)c2cc(O)c(O)cc2C3=O)cc1` here?
A: 4.37 µM

Q: What about the Activity (MCF7 [4]) of the same molecule?
A: inactive

Q: What about the Activity (MCF7 [5]) of the same molecule?
A: Active

Q: And the Activity (Nucleic Acid)?
A: inactive

Q: What about the IC50 (HEK293) of the same molecule?
A: 50.3 µM

Q: What about the IC50 (HeLa) of the same molecule?
A: 5.24 µM

Q: What about the IC50 (SMMC-7721) of the same molecule?
A: 6.85 µM

Q: What about the IC50 (MCF7 [6]) of the same molecule?
A: 6.12 µM

Q: What about the IC50 (U-937) of the same molecule?
A: 4.06 µM

Q: What about the IC50 (K562) of the same molecule?
A: 3.25 µM

Q: What about the Activity (MCF7 [7]) of the same molecule?
A: inactive

Q: What about the Activity [8] of the same molecule?
A: Active

Q: What about the Ki [1] of the same molecule?
A: 0.024 µM

Q: And the Ki [2]?
A: 0.013 µM

Q: With `O=C1c2ccccc2C(=O)c2cc(O)c(O)cc21` as the molecule, how does the Ki [1] read?
A: 0.42 µM

Q: And the Ki [2]?
A: 0.312 µM

Q: For `Cc1ccc(Sc2ccc3c(c2)C(=O)c2cc(O)c(O)cc2C3=O)cc1`, which Ki [1] is on record?
A: 0.044 µM

Q: And the Ki [2]?
A: 0.038 µM
